Source: ChEMBL document CHEMBL1240350, “In vitro activity of CEM-101 against Streptococcus pneumoniae and Streptococcus pyogenes with defined macrolide resistance mechanisms” (Antimicrob Agents Chemother, 2010)
Converted amounts (≈) assume the structure as drawn.

Legend:
Streptococcus pneumoniae [1] = assay: Antibacterial activity against macrolide-susceptible Streptococcus pneumoniae after overnight incubation by agar dilution method; format: functional
Outline: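 Agar dilution MICs on Mueller-Hinton agar with 5% sheep blood. Inoculum 10^4 CFU/spot, incubated overnight at 35°C in ambient air. Clinical S. pneumoniae or group A streptococcal isolates; resistance genotypes (erm(B), erm(A), mef(A)/mef(E)) were assigned by PCR. S. pneumoniae ATCC 49619 served as QC strain in each run. Range, MIC50 and MIC90 reported per phenotype group.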

Streptococcus pneumoniae [2] = assay: Antibacterial activity against Streptococcus pneumoniae harboring erm(B) gene after overnight incubation by agar dilution method; format: functional
Outline: (§1)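 Clinical isolates collected 1998–2008, with macrolide-resistance genes confirmed by PCR. MICs by agar dilution on Mueller-Hinton agar with 5% sheep blood. Inoculum 10^4 CFU/spot, incubated overnight at 35°C in ambient air. S. pneumoniae ATCC 49619 was the quality-control strain in every run.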

Streptococcus pneumoniae [3] = assay: Antibacterial activity against Streptococcus pneumoniae harboring mutation in L4 ribosomal protein after overnight incubation by agar dilution method; format: functional; outline: as §1
Streptococcus pneumoniae [4] = assay: Antibacterial activity against macrolide-susceptible Streptococcus pneumoniae 1077 after 49 passages following overnight incubation by agar dilution method; format: functional
Streptococcus pneumoniae [5] = assay: Antibacterial activity against macrolide-resistant Streptococcus pneumoniae 3665 harboring mef(A) gene after 50 passages following overnight incubation by agar dilution method; format: functional
Streptococcus pneumoniae [6] = assay: Antibacterial activity against macrolide-resistant Streptococcus pneumoniae 1635 harboring erm(A) gene after 14 passages following overnight incubation by agar dilution method; format: functional
Streptococcus pneumoniae [7] = assay: Antibacterial activity against macrolide-resistant Streptococcus pneumoniae 2686 harboring mutation in L4 ribosomal protein after 50 passages following overnight incubation by agar dilution method; format: functional
Streptococcus pneumoniae [8] = assay: Antibacterial activity against macrolide-susceptible Streptococcus pneumoniae 7127 harboring S20N mutation in L4 ribosomal protein and A105V mutation in L22 ribosomal protein after 29 passages and 10 compound-free subculturing by retest method; format: functional
Streptococcus pneumoniae [9] = assay: Antibacterial activity against macrolide-susceptible Streptococcus pneumoniae 7127 harboring S20N mutation in L4 ribosomal protein and A105V mutation in L22 ribosomal protein after 43 passages following overnight incubation by agar dilution method; format: functional
Streptococcus pneumoniae [10] = assay: Antibacterial activity against macrolide-resistant Streptococcus pneumoniae 3009 harboring mutation in 23S rRNA after 50 passages following overnight incubation by agar dilution method; format: functional
Streptococcus pyogenes [11] = assay: Antibacterial activity against macrolide-susceptible Streptococcus pyogenes 2132 after 28 passages and 10 compound-free subculturing by retest method
Streptococcus pyogenes [12] = assay: Antibacterial activity against macrolide-resistant Streptococcus pyogenes 2011 harboring mef(A) gene after overnight incubation by agar dilution method
Streptococcus pyogenes [13] = assay: Antibacterial activity against macrolide-resistant Streptococcus pyogenes 237 harboring mutation in L4 ribosomal protein after overnight incubation by agar dilution method
Streptococcus pyogenes [14] = assay: Antibacterial activity against macrolide-resistant Streptococcus pyogenes 2094 harboring erm(A) gene after 34 passages following overnight incubation by agar dilution method
Streptococcus pyogenes [15] = assay: Antibacterial activity against macrolide-resistant Streptococcus pyogenes 237 harboring mutation in L4 ribosomal protein after 43 passages following overnight incubation by agar dilution method
Streptococcus pneumoniae [16] = assay: Antibacterial activity against macrolide-susceptible Streptococcus pneumoniae 1077 after 29 passages following overnight incubation by agar dilution method; format: functional
Streptococcus pneumoniae [17] = assay: Antibacterial activity against macrolide-susceptible Streptococcus pneumoniae 7127 harboring S20N mutation in L4 ribosomal protein and A105V mutation in L22 ribosomal protein after 29 passages following overnight incubation by agar dilution method; format: functional
Streptococcus pyogenes [18] = assay: Antibacterial activity against macrolide-susceptible Streptococcus pyogenes 2132 after 28 passages following overnight incubation by agar dilution method
Streptococcus pneumoniae [19] = assay: Antibacterial activity against macrolide-susceptible Streptococcus pneumoniae 7127 harboring S20N mutation in L4 ribosomal protein and A105V mutation in L22 ribosomal protein after 15 passages following overnight incubation by agar dilution method; format: functional
Streptococcus pneumoniae [20] = assay: Antibacterial activity against macrolide-resistant Streptococcus pneumoniae 3009 harboring mutation in 23S rRNA after 25 passages following overnight incubation by agar dilution method; format: functional
Streptococcus pneumoniae [21] = assay: Antibacterial activity against macrolide-susceptible Streptococcus pneumoniae 1077 after 43 passages following overnight incubation by agar dilution method; format: functional
Streptococcus pneumoniae [22] = assay: Antibacterial activity against macrolide-resistant Streptococcus pneumoniae 24 harboring erm(B) gene after 14 passages following overnight incubation by agar dilution method; format: functional
Streptococcus pneumoniae [23] = assay: Antibacterial activity against macrolide-resistant Streptococcus pneumoniae 3665 harboring mef(A) gene after 14 passages following overnight incubation by agar dilution method; format: functional
Streptococcus pneumoniae [24] = assay: Antibacterial activity against macrolide-resistant Streptococcus pneumoniae 1076 harboring erm(B) and mef(A) gene after 18 passages following overnight incubation by agar dilution method; format: functional
Streptococcus pneumoniae [25] = assay: Antibacterial activity against macrolide-resistant Streptococcus pneumoniae 1635 harboring erm(A) gene after 14 passages and 10 compound-free subculturing by retest method; format: functional
Outline: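 Multistep selection by daily serial passage in subinhibitory drug concentrations. Medium was cation-adjusted Mueller-Hinton broth plus 5% lysed horse blood. Each day the next inoculum came from the tube 1–2 dilutions below the MIC whose turbidity matched the growth control, for up to 50 days. Clone MICs by CLSI macrodilution; identity to the parent confirmed by SmaI PFGE.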

Streptococcus pneumoniae [26] = assay: Antibacterial activity against macrolide-resistant Streptococcus pneumoniae 3009 harboring mutation in 23S rRNA after 20 passages following overnight incubation by agar dilution method; format: functional
[27] = Tmax in human at 400 to 500 mg; conditions: in vivo
[28] = Half life in human at 400 to 500 mg; conditions: in vivo
Streptococcus pyogenes [29] = assay: Antibacterial activity against macrolide-resistant Streptococcus pyogenes 2368 harboring erm(B) gene after 18 passages following overnight incubation by agar dilution method
Streptococcus pyogenes [30] = assay: Antibacterial activity against macrolide-resistant Streptococcus pyogenes 2094 harboring erm(A) gene after 43 passages following overnight incubation by agar dilution method
Streptococcus pyogenes [31] = assay: Antibacterial activity against macrolide-resistant Streptococcus pyogenes 237 harboring mutation in L4 ribosomal protein after 20 passages following overnight incubation by agar dilution method
Streptococcus pneumoniae [32] = assay: Antibacterial activity against macrolide-susceptible Streptococcus pneumoniae 1077 after 15 passages following overnight incubation by […]; format: functional
Outline: (§2)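 S. pneumoniae parental strains were passaged daily in subinhibitory drug concentrations in cation-adjusted Mueller-Hinton broth with 5% lysed horse blood. Each passage was seeded from the tube 1 to 2 dilutions below the MIC whose turbidity matched the growth control. MICs of resistant clones were measured by CLSI macrodilution. Parent and clone identity was confirmed by PFGE of SmaI-digested DNA.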

Streptococcus pneumoniae [33] = assay: Antibacterial activity against macrolide-resistant Streptococcus pneumoniae 1635 harboring erm(A) gene after 50 passages following overnight incubation by […]; format: functional; outline: as §2
[34] = Streptococcus pneumoniae, 1635, read-out: MIC

Row | Structure (SMILES) | MIC50 (Streptococcus pneumoniae [1]) [µg/mL] | MIC90 (Streptococcus pneumoniae [1]) [µg/mL] | MIC50 (Streptococcus pneumoniae [2]) [µg/mL] | MIC50 (Streptococcus pneumoniae [3]) [µg/mL] | MIC90 (Streptococcus pneumoniae [3]) [µg/mL] | MIC (Streptococcus pneumoniae [5]) [µg/mL] | MIC (Streptococcus pneumoniae [6]) [µg/mL] | MIC (Streptococcus pneumoniae [8]) [µg/mL] | MIC (Streptococcus pneumoniae [10]) [µg/mL] | MIC (Streptococcus pyogenes [11]) [µg/mL] | MIC (Streptococcus pyogenes [12]) [µg/mL] | MIC (Streptococcus pyogenes [13]) [µg/mL] | MIC90 (Streptococcus pneumoniae [2]) [µg/mL] | MIC (Streptococcus pneumoniae [22]) [µg/mL] | MIC (Streptococcus pneumoniae [23]) [µg/mL] | MIC (Streptococcus pneumoniae [25]) [µg/mL] | MIC (Streptococcus pneumoniae [25]; [34]) [µg/mL] | also measured
1 | CCC[C@@H]1C[C@@H](C(=O)N[C@@H]([C@H]2O[C@H](SC)[C@H](O)[C@@H](O)[C@H]2O)[C@H](C)Cl)N(C)C1 [CLINDAMYCIN] | 0.03 (≈ 0.0706 µM) | 0.06 (≈ 0.141 µM) | > 64 | 0.06 (≈ 0.141 µM) | 0.125 (≈ 0.294 µM) | 0.03 (≈ 0.0706 µM) | > 64 | 0.06 (≈ 0.141 µM) | 2 (≈ 4.71 µM) | 0.03 (≈ 0.0706 µM) | 0.06 (≈ 0.141 µM) | 0.06 (≈ 0.141 µM) | – | – | – | – | – | MIC (Streptococcus pneumoniae [4]): 4 µg/mL (≈ 9.41 µM); MIC (Streptococcus pneumoniae [7]): 0.125 µg/mL (≈ 0.294 µM); MIC (Streptococcus pneumoniae [9]): 0.25 µg/mL (≈ 0.588 µM); MIC (Streptococcus pyogenes [14]): > 64 µg/mL; MIC (Streptococcus pyogenes [15]): 0.5 µg/mL (≈ 1.18 µM)
2 | CC[C@H]1OC(=O)[C@H](C)[C@@H](O[C@H]2C[C@@](C)(OC)[C@@H](O)[C@H](C)O2)[C@H](C)[C@@H](O[C@@H]2O[C@H](C)C[C@H](N(C)C)[C@H]2O)[C@](C)(O)C[C@@H](C)CN(C)[C@H](C)[C@@H](O)[C@]1(C)O [AZITHROMYCIN] | 0.125 (≈ 0.167 µM) | – | – | – | – | 16 (≈ 21.4 µM) | > 64 | 1 (≈ 1.34 µM) | – | 1 (≈ 1.34 µM) | 4 (≈ 5.34 µM) | 4 (≈ 5.34 µM) | – | – | – | – | – | MIC (Streptococcus pneumoniae [16]): > 64 µg/mL; MIC (Streptococcus pneumoniae [17]): 0.5 µg/mL (≈ 0.668 µM); MIC (Streptococcus pyogenes [18]): 1 µg/mL (≈ 1.34 µM)
3 | CC[C@H]1OC(=O)[C@H](C)[C@@H](O[C@H]2C[C@@](C)(OC)[C@@H](O)[C@H](C)O2)[C@H](C)[C@@H](O[C@@H]2O[C@H](C)C[C@H](N(C)C)[C@H]2O)[C@](C)(OC)C[C@@H](C)C(=O)[C@H](C)[C@@H](O)[C@]1(C)O [CLARITHROMYCIN] | 0.03 (≈ 0.0401 µM) | 0.06 (≈ 0.0802 µM) | > 64 | 16 (≈ 21.4 µM) | 32 (≈ 42.8 µM) | – | – | 0.5 (≈ 0.668 µM) | – | 0.25 (≈ 0.334 µM) | 4 (≈ 5.35 µM) | 0.25 (≈ 0.334 µM) | – | – | – | – | – | MIC (Streptococcus pneumoniae [19]): 16 µg/mL (≈ 21.4 µM); MIC (Streptococcus pneumoniae [20]): > 64 µg/mL
4 | CC[C@H]1OC(=O)[C@@](C)(F)C(=O)[C@H](C)[C@@H](O[C@@H]2O[C@H](C)C[C@H](N(C)C)[C@H]2O)[C@](C)(OC)C[C@@H](C)C(=O)[C@H](C)[C@H]2N(CCCCn3cc(-c4cccc(N)c4)nn3)C(=O)O[C@]12C [SOLITHROMYCIN] | 0.008 (≈ 0.00947 µM) | 0.015 (≈ 0.0178 µM) | 0.03 (≈ 0.0355 µM) | – | – | – | – | 0.016 (≈ 0.0189 µM) | – | 0.016 (≈ 0.0189 µM) | – | 0.03 (≈ 0.0355 µM) | 0.5 (≈ 0.592 µM) | 0.06 (≈ 0.071 µM) | 0.5 (≈ 0.592 µM) | 0.004 (≈ 0.00473 µM) | 0.004 (≈ 0.00473 µM) | MIC (Streptococcus pneumoniae [21]): 0.06 µg/mL (≈ 0.071 µM); MIC (Streptococcus pneumoniae [24]): 32 µg/mL (≈ 37.9 µM); MIC (Streptococcus pneumoniae [26]): 0.25 µg/mL (≈ 0.296 µM); Tmax [27]: 4 h; half-life [28]: 5 h; MIC (Streptococcus pyogenes [29]): 8 µg/mL (≈ 9.47 µM); MIC (Streptococcus pyogenes [30]): 0.25 µg/mL (≈ 0.296 µM); MIC (Streptococcus pyogenes [31]): 0.25 µg/mL (≈ 0.296 µM)
5 | CC[C@H]1OC(=O)[C@H](C)C(=O)[C@H](C)[C@@H](O[C@@H]2O[C@H](C)C[C@H](N(C)C)[C@H]2O)[C@](C)(OC)C[C@@H](C)C(=O)[C@H](C)[C@H]2N(CCCCn3cnc(-c4cccnc4)c3)C(=O)O[C@]12C [TELITHROMYCIN] | 0.03 (≈ 0.0369 µM) | 0.03 (≈ 0.0369 µM) | 0.06 (≈ 0.0739 µM) | 0.125 (≈ 0.154 µM) | 0.25 (≈ 0.308 µM) | – | – | 0.016 (≈ 0.0197 µM) | 0.03 (≈ 0.0369 µM) | 0.03 (≈ 0.0369 µM) | 0.5 (≈ 0.616 µM) | 0.06 (≈ 0.0739 µM) | 1 (≈ 1.23 µM) | 32 (≈ 39.4 µM) | 2 (≈ 2.46 µM) | 0.008 (≈ 0.00985 µM) | 0.004 (≈ 0.00493 µM) | MIC (Streptococcus pneumoniae [32]): 0.25 µg/mL (≈ 0.308 µM); MIC (Streptococcus pneumoniae [33]): 0.008 µg/mL (≈ 0.00985 µM)
